The source made the active and inactive calls. The calls are words filed in the database; no cut-off is given here.
Tests used:
L1210 [1] = test: Dose required to inhibit the cloning efficacy of L1210 cells to a factor of 0.37 after 24-h exposure to the compound; assay type: functional, Mus musculus
Method in brief: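 Exponentially growing L1210 cells were exposed to a range of drug concentrations for 24 h, then assessed by cloning. The dose reducing cloning efficiency to a factor of 0.37 was determined.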

Mus musculus [2] = species on record: Mus musculus; test: Increase in life span, expressed as treated by control was determined in DBA2 mice inoculated with L1210 cells; assay type: functional
Method in brief: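 DBA2 mice inoculated with 10⁵ L1210 leukemia cells and treated with compound. Read-out was increase in life span as T/C × 100, the mean % survival of treated over control animals. Significance was tested by Student's test. Optimal dose in mg/kg was the dose that most extended the life time of treated mice.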

Mus musculus [3] = species on record: Mus musculus; test: Maximal tolerated dose against DBA2 mice inoculated with L1210 cells was determined; assay type: functional
L1210 [4] = test: Dose required to inhibit growth of L1210 cells after 24-h exposure to the compound; assay type: functional; conditions: Mus musculus, L1210, 24 h; read-out: ED50 (the source's name)
Method in brief: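 Exponentially growing L1210 cells were exposed to a range of drug concentrations for 24 h. The dose giving 50% growth inhibition was determined.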

Mus musculus [5] = species on record: Mus musculus; test: Optimal dose required against DBA2 mice inoculated with L1210 cells; assay type: functional
Method in brief: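 DBA2 mice were inoculated with 10⁵ L1210 cells. The optimal dose (mg/kg) was the dose giving the greatest increase in life time of treated mice relative to controls.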

Calf thymus DNA = test: Affinity constant for calf thymus DNA; assay type: nucleic-acid assay; conditions: Bos taurus
Method in brief: (§1)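 Fluorescence competition assay with ethidium dimer at 25 °C in 0.1 M Tris-HCl, 0.1 M NaCl buffer, pH 7.4. Calf thymus DNA (1.6 × 10⁻⁶ M base pairs) was equilibrated with ethidium dimer for 24 h, then measured with varied drug concentrations. Excitation was 540 nm and emission 610 nm. Bound dye per base pair was derived by the Gaugain method. Ka was fitted from computed versus experimental displacement curves.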

Mus musculus [6] = species on record: Mus musculus; test: Increase in life span, expressed as treated by control was determined in DBA2 mice inoculated with L1210 cells; NS denotes not significant; assay type: functional, organism-based
Method in brief: (§2)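 DBA2 mice were inoculated with 10⁵ L1210 cells and treated. Increase in life span was reported as mean survival of treated over control × 100. Significance was assessed by Student's test.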

Nucleic Acid = test: Affinity constant against calf thymus DNA; NM denotes not measurable due to weak solubility; assay type: nucleic-acid assay; conditions: Bos taurus; method in brief: as §1
Mus musculus [7] = species on record: Mus musculus; test: Increase in life span, expressed as treated by control was determined in DBA2 mice inoculated with L1210 cells; NM denotes not measurable due to weak solubility; assay type: functional, organism-based; method in brief: as §2

| Structure (SMILES) | ED37 (L1210 [1]) [µM] | T/C (Mus musculus [2]) [%] | MTD (Mus musculus [3]) [mg/kg] | EC50 (L1210 [4]) [µM] | OD (Mus musculus [5]) [mg/kg] | Ka (Calf thymus DNA) [M⁻¹] | T/C (Mus musculus [6]) | Ka (Nucleic Acid) | T/C (Mus musculus [7]) |
| --- | --- | --- | --- | --- | --- | --- | --- | --- | --- |
| COc1ccc2[nH]c3c(C)cc4cc[n+](CCN5CCC(C6CCN(CC[n+]7ccc8cc(C)c9[nH]c%10ccc(OC)cc%10c9c8c7)CC6)CC5)cc4c3c2c1.CS(=O)(=O)O.CS(=O)(=O)O.CS(=O)(=O)[O-].CS(=O)(=O)[O-] | 0.1 | 172 | 11 | 0.37 | 7 | 5e+08 |  |  |  |
| COc1ccc2[nH]c3c(CN)cc4cc[n+](CCN5CCC(C6CCN(CC[n+]7ccc8cc(CN)c9[nH]c%10ccc(OC)cc%10c9c8c7)CC6)CC5)cc4c3c2c1.CS(=O)(=O)O.CS(=O)(=O)O.CS(=O)(=O)[O-].CS(=O)(=O)[O-] | 0.066 |  | 20 | 0.057 | 10 | 2e+07 | inactive |  |  |
| COc1ccc2c(c1)c1c3c(ccc1n2C)CCN(CCN1CCC(C2CCN(CCN4CCc5ccc6c(c5C4)c4cc(OC)ccc4n6C)CC2)CC1)C3.CS(=O)(=O)O.CS(=O)(=O)O | 0.6 |  | 10 | 0.66 | 10 | 4e+07 | inactive |  |  |
| COc1ccc2[nH]c3ccc4cc[n+](CCN5CCC(C6CCN(CC[n+]7ccc8ccc9[nH]c%10ccc(OC)cc%10c9c8c7)CC6)CC5)cc4c3c2c1.[Cl-].[Cl-] [DITERCALINIUM CHLORIDE] | 0.024 | 182 | 10 | 0.19 | 10 |  |  |  |  |
| COc1ccc2[nH]c3c(CNC(=O)[C@@H](N)CCC(=O)O)cc4cc[n+](CCN5CCC(C6CCN(CC[n+]7ccc8cc(CNC(=O)[C@@H](N)CCC(=O)O)c9[nH]c%10ccc(OC)cc%10c9c8c7)CC6)CC5)cc4c3c2c1.CS(=O)(=O)O.CS(=O)(=O)O.CS(=O)(=O)[O-].CS(=O)(=O)[O-] | >0.58 |  |  | 0.46 |  |  |  | Not measurable | Not measurable |
| COc1ccc2[nH]c3c(C(=O)NCCN4CCC(C5CCN(CCNC(=O)c6cc7ccncc7c7c6[nH]c6ccc(OC)cc67)CC5)CC4)cc4ccncc4c3c2c1 | 30 |  | 10 | 11 | 10 | 2e+08 | inactive |  |  |
| COc1ccc2[nH]c3ccc4cc[n+](CCN5CCC(C6CCN(CC[n+]7ccc8ccc9[nH]c%10ccc(OC)cc%10c9c8c7)CC6)CC5)cc4c3c2c1.CS(=O)(=O)O.CS(=O)(=O)O.CS(=O)(=O)[O-].CS(=O)(=O)[O-] | 0.02 | 182 | 10 |  | 10 |  |  |  |  |
| COc1ccc2[nH]c3c(CNC(=O)[C@]4(O)O[C@H](CO)[C@H](O)[C@H]4O)cc4cc[n+](CCN5CCC(C6CCN(CC[n+]7ccc8cc(CNC(=O)[C@]9(O)O[C@H](CO)[C@H](O)[C@H]9O)c9[nH]c%10ccc(OC)cc%10c9c8c7)CC6)CC5)cc4c3c2c1 |  |  |  | 2.15 |  | 3e+06 |  |  |  |
| COc1ccc2c(c1)c1c3cnccc3ccc1n2CCN1CCC(C2CCN(CCn3c4ccc(OC)cc4c4c5cnccc5ccc43)CC2)CC1.CS(=O)(=O)O.CS(=O)(=O)O |  |  | 10 | 0.6 | 10 | 1e+07 | inactive |  |  |
| COc1ccc2c(c1)c1c3c[n+](C)ccc3ccc1n2CCN1CCC(C2CCN(CCn3c4ccc(OC)cc4c4c5c[n+](C)ccc5ccc43)CC2)CC1.CS(=O)(=O)O.CS(=O)(=O)O.CS(=O)(=O)[O-].CS(=O)(=O)[O-] |  | 134 | 5 | 0.9 | 5 | > 1e+09 |  |  |  |
| COc1ccc2[nH]c3ccc4cc[n+](CCN5CCC(C6CCN(CC[n+]7ccc8ccc9[nH]c%10ccc(OC)cc%10c9c8c7)CC6)CC5)cc4c3c2c1 |  |  |  |  |  | 1e+07 |  |  |  |
| COc1ccc2[nH]c3c(C(=O)O)cc4cc[n+](CCN5CCC(C6CCN(CC[n+]7ccc8cc(C(=O)O)c9[nH]c%10ccc(OC)cc%10c9c8c7)CC6)CC5)cc4c3c2c1.CS(=O)(=O)O.CS(=O)(=O)O.CS(=O)(=O)[O-].CS(=O)(=O)[O-] | >0.8 |  |  | > 0.8 |  | 250000 |  |  | Not measurable |

From ChEMBL document CHEMBL1126026, “Synthesis and biological activity of new dimers in the 7H-pyrido[4,3-c] carbazole antitumor series” (1992)
